Assay results taken from ChEMBL document CHEMBL1152665, “1,3,4-Oxadiazole-2(3H)-thione and its analogues: a new class of non-competitive nucleotide pyrophosphatases/phosphodiesterases 1 inhibitors” (Bioorg Med Chem, 2009).
pIC50, pKi: −log10 of the molar value.

Key:
[1] = Inhibition of snake venom NPP1 assessed as release of p-nitrophenol after 30 mins by microtitre plate spectrophotometry; design: species or system Naja naja; conditions: for pIC50: read-out: IC50
In short: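 Substrate: 0.33 mM bis-(p-nitrophenyl) phosphate. p-Nitrophenol release read at 410 nm, 37 °C, after 30 min incubation. Initial rates taken as OD/min change, run in triplicate. Cysteine and EDTA served as positive controls.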

[2] = target: T1, Ectonucleotide pyrophosphatase/phosphodiesterase family member 1 (Homo sapiens, UniProt P22413); assay: Inhibition of human recombinant NPP1 assessed as release of p-nitrophenol by microtitre plate spectrophotometry
T1 sequence (P22413 whole entry): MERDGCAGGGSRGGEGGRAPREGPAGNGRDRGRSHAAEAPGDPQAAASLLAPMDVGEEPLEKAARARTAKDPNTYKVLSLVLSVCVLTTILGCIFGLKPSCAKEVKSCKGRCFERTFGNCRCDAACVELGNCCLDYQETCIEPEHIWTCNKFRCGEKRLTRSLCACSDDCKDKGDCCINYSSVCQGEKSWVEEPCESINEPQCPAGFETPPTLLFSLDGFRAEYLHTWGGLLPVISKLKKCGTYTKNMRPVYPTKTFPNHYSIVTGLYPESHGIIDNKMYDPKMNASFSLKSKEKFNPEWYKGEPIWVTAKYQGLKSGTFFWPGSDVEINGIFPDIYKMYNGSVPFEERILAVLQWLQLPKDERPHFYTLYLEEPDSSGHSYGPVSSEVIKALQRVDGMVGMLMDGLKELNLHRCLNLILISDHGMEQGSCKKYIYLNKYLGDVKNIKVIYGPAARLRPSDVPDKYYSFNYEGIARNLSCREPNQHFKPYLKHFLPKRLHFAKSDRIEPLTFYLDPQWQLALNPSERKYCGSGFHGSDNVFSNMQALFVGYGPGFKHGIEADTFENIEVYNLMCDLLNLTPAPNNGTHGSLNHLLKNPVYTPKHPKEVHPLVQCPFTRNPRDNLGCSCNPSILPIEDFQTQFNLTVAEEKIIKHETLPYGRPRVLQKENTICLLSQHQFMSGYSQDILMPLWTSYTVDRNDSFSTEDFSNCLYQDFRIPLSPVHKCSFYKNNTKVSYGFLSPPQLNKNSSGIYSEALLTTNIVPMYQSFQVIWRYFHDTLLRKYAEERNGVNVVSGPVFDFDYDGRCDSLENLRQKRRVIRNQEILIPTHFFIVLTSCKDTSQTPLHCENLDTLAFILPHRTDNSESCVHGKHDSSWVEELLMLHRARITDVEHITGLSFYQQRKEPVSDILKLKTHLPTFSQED
In short: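 Soluble catalytic extracellular domain of human NPP1. Substrate p-nitrophenyl phenyl phosphonate in 20 mM Tris–HCl pH 8.0, 0.5 M NaCl, 1 mM CaCl2. p-Nitrophenol release read at 405 nm, 37 °C, microtitre plate. Triplicates; IC50 given with SEM of 3–5 experiments.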

[3] = Noncompetitive inhibition of snake venom NPP1 by Dixon plot analysis; design: species or system Naja naja
[4] = target: T1, Ectonucleotide pyrophosphatase/phosphodiesterase family member 1; assay: Noncompetitive inhibition of human recombinant NPP1 by Dixon plot analysis
In short: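 Same human NPP1 assay at fixed inhibitor concentrations. Dixon plots run at p-nitrophenyl phenyl phosphonate 0.4, 0.6, 0.8 and 1.0 mM, and Lineweaver–Burk plots from initial velocities. Secondary replots were slope versus 1/[S], and 1/Vmaxapp or slope versus inhibitor. Ki is the mean of five values from these plots; points are means of three experiments.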

[5] = Cytotoxicity against human neutrophils assessed as cell viability up to 200 ug/mL after 30 mins by WST1 assay; format: cell-based, Neutrophil
In short: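 Neutrophils isolated from heparinized venous blood of healthy volunteers (Ficoll sedimentation, ammonium chloride 0.83% RBC lysis), 1 × 10^7 cells/mL, exposed to compounds at 200–12.5 µg/mL (five concentrations) for 30 min. Then WST-1 0.25 mM, 3 h at 37 °C with shaking, absorbance 450 nm. Mean of five replicates; % viability relative to untreated control.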

| Compound | IC50 [1] | pIC50 [1] | pIC50 [2] | pKi [3] | pKi [4] | viability at 0.5 h [5] [%] |
| --- | --- | --- | --- | --- | --- | --- |
| CCCOc1ccc(-c2nn(CC)c(=S)s2)cc1 | Not Active | – | – | – | – | – |
| CCCCCCCCn1nc(-c2ccc(OCc3ccccc3)cc2)oc1=S | – | < 3.00 | – | – | – | – |
| S=c1[nH]nc(Cc2n[nH]c(=S)o2)o1 | – | 3.07 | < 3.00 | 3.30 | – | – |
| Oc1cccc(-c2n[nH]c(=S)o2)c1 | – | 3.00 | – | 2.98 | – | – |
| CCCn1nc(-c2ccc(O)cc2)sc1=S | Not Active | – | – | – | – | – |
| Oc1ccc(-c2n[nH]c(=S)s2)cc1 | – | 3.41 | 3.05 | 3.46 | 3.07 | – |
| CC(C)(C)[Si](C)(C)Oc1ccc(-c2n[nH]c(=S)s2)cc1 | – | 4.18 | < 3.00 | 4.00 | – | > 90 |
| Oc1ccc(-c2nn(Cc3ccccc3)c(=S)s2)cc1 | Not Active | – | – | – | – | – |
| S=c1[nH]nc(C(c2ccccc2)c2ccccc2)s1 | – | < 3.00 | – | – | – | – |
| S=c1[nH]nc(Cc2n[nH]c(=S)s2)s1 | – | 3.08 | – | 2.98 | – | > 90 |
| S=c1sc(-c2ccc(OCc3ccccc3)cc2)nn1Cc1ccccc1 | Not Active | – | – | – | – | – |
| CC(C)(C)[Si](C)(C)Oc1ccc(-c2n[nH]c(=S)o2)cc1 | – | 3.42 | 3.43 | 3.43 | 3.44 | > 90 |
| S=c1[nH]nc(-c2cccc(OCc3ccccc3)c2)o1 | – | < 3.00 | 3.31 | – | 3.44 | – |
| S=c1[nH]nc(-c2ccncc2)o1 | – | < 3.00 | – | – | – | – |
| S=c1[nH]nc(CCCc2n[nH]c(=S)o2)o1 | – | 3.37 | 3.33 | 3.35 | 3.82 | – |
| Oc1ccc(-c2n[nH]c(=S)o2)cc1 | – | 3.02 | – | 2.94 | – | – |
| S=c1[nH]nc(-c2ccncc2)s1 | – | 3.18 | 3.00 | 3.28 | – | – |
| S=c1[nH]nc(-c2ccc(OCc3ccccc3)cc2)o1 | – | 3.05 | 3.20 | 2.85 | 3.07 | – |
